Peptide text beside a SMILES is read from it.
Target: Integrin alpha-IIb/beta-3 (Homo sapiens) (UniProt P05106+P08514)
Test: Inhibition of fibrinogen binding to immobilized fibrinogen receptor
Assay type: protein-complex assay
Parameters: reference not given here

Row | Structure (SMILES) | Ratio
1 | N=C(N)c1ccc(C(=O)Nc2cccc(C(=O)NCCC(=O)O)c2)cc1 | 0.0005
2 | C[C@@]1(C(=O)N2CCC(OCC(=O)O)CC2)CCCN1C(=O)c1ccc(C(=N)N)cc1 | 0.37
3 | N=C(N)c1ccc(C(=O)NCCc2ccc(OCC(=O)O)cc2)cc1 | 0.028
4 | CC(C)[C@H](NC(=O)[C@H](CC(=O)O)NC(=O)CNC(=O)[C@@H](N)CCCNC(=N)N)C(=O)O (H-RGDV-OH) | 0.63
5 | N=C(N)c1ccc(C(=O)NCC(=O)N2CCC(OCC(=O)O)CC2)cc1 | 0.008
6 | CC(C)[C@H](NC(=O)[C@H](CC(=O)O)NC(=O)CNC(=O)COc1ccc(C(=N)N)cc1)C(=O)O | 0.02
7 | N=C(N)c1ccc(CC(N)C(=O)Nc2cccc(C(=O)NCCC(=O)O)c2)cc1 (stereo unspecified) | 10
8 | N=C(N)c1ccc(C(=O)NCC(=O)N[C@@H](CC(=O)O)C(=O)N[C@@H](Cc2ccccc2)C(=O)O)cc1 | 1
9 | COc1ccc(CCNC(=O)[C@H](CC(=O)O)NC(=O)CCNC(=O)c2ccc(C(=N)N)cc2)cc1 | 0.002
10 | C[C@@H](NC(=O)c1ccc(C(=N)N)cc1)C(=O)N1CCC(OCC(=O)O)CC1 | 0.007
11 | N=C(N)c1ccc(C(=O)NCCC(=O)N[C@@H](CC(=O)O)C(=O)N[C@@H](Cc2ccc(O)cc2)C(=O)O)cc1 | 6e-05
12 | N=C(N)c1ccc(C(=O)NCCC(=O)N[C@@H](CC(=O)O)C(=O)N[C@@H](Cc2ccccc2)C(=O)O)cc1 | 0.0003
13 | NC(N)=NCCC[C@H](N)C(=O)Nc1cccc(C(=O)NCCC(=O)O)c1 | 1.3
14 | C[C@H](NC(=O)c1ccc(C(=N)N)cc1)C(=O)N1CCC(OCC(=O)O)CC1 [RO-44-3888] | 0.0007
15 | N=C(N)c1ccc(C(=O)N[C@@H](CC(=O)O)C(=O)N2CCC(OCC(=O)O)CC2)cc1 | 0.02
16 | CN(CC(=O)c1ccc(OCC(=O)O)c(OCC(=O)O)c1)C(=O)c1ccc(C(=N)N)cc1 | 0.0001

Target: Integrin alpha-V/beta-3 (Homo sapiens) (UniProt P05106+P06756)
Test: Inhibition of fibrinogen binding to immobilized vitronectin receptor
Assay type: protein-complex assay
Parameters: reference not given here

Row | Structure (SMILES) | Ratio
17 | N=C(N)c1ccc(C(=O)Nc2cccc(C(=O)NCCC(=O)O)c2)cc1 | 8000
18 | C[C@@]1(C(=O)N2CCC(OCC(=O)O)CC2)CCCN1C(=O)c1ccc(C(=N)N)cc1 | 12000
19 | N=C(N)c1ccc(C(=O)NCCc2ccc(OCC(=O)O)cc2)cc1 | 1300
20 | CC(C)[C@H](NC(=O)[C@H](CC(=O)O)NC(=O)CNC(=O)[C@@H](N)CCCNC(=N)N)C(=O)O (H-RGDV-OH) | 0.6
21 | N=C(N)c1ccc(C(=O)NCC(=O)N2CCC(OCC(=O)O)CC2)cc1 | > 8000
22 | CC(C)[C@H](NC(=O)[C@H](CC(=O)O)NC(=O)CNC(=O)COc1ccc(C(=N)N)cc1)C(=O)O | 700
23 | N=C(N)c1ccc(CC(N)C(=O)Nc2cccc(C(=O)NCCC(=O)O)c2)cc1 (stereo unspecified) | 2500
24 | N=C(N)c1ccc(C(=O)NCC(=O)N[C@@H](CC(=O)O)C(=O)N[C@@H](Cc2ccccc2)C(=O)O)cc1 | 570
25 | COc1ccc(CCNC(=O)[C@H](CC(=O)O)NC(=O)CCNC(=O)c2ccc(C(=N)N)cc2)cc1 | 8000
26 | C[C@@H](NC(=O)c1ccc(C(=N)N)cc1)C(=O)N1CCC(OCC(=O)O)CC1 | > 9000
27 | N=C(N)c1ccc(C(=O)NCCC(=O)N[C@@H](CC(=O)O)C(=O)N[C@@H](Cc2ccccc2)C(=O)O)cc1 | 4500
28 | NC(N)=NCCC[C@H](N)C(=O)Nc1cccc(C(=O)NCCC(=O)O)c1 | 900
29 | C[C@H](NC(=O)c1ccc(C(=N)N)cc1)C(=O)N1CCC(OCC(=O)O)CC1 [RO-44-3888] | > 27000
30 | N=C(N)c1ccc(C(=O)N[C@@H](CC(=O)O)C(=O)N2CCC(OCC(=O)O)CC2)cc1 | > 30000
31 | CN(CC(=O)c1ccc(OCC(=O)O)c(OCC(=O)O)c1)C(=O)c1ccc(C(=N)N)cc1 | 37000

Tested on: not listed separately
Test: Inhibition of platelet aggregation in human-platelet rich plasma(h-PRP) induced by adenosine 5'-diphosphate-(ADP)
Assay type: functional
How it was run: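 Citrated human PRP with serial inhibitor dilutions; aggregation triggered by 10 μM ADP (final) and followed as rate of light transmission change in an aggregometer; plasma from at least four donors.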

Row | Structure (SMILES) | IC50 [µM]
32 | N=C(N)c1ccc(C(=O)Nc2cccc(C(=O)NCCC(=O)O)c2)cc1 | 0.2
33 | C[C@@]1(C(=O)N2CCC(OCC(=O)O)CC2)CCCN1C(=O)c1ccc(C(=N)N)cc1 | 13
34 | N=C(N)c1ccc(C(=O)NCCc2ccc(OCC(=O)O)cc2)cc1 | 0.8
35 | CC(C)[C@H](NC(=O)[C@H](CC(=O)O)NC(=O)CNC(=O)[C@@H](N)CCCNC(=N)N)C(=O)O (H-RGDV-OH) | 127
36 | N=C(N)c1ccc(C(=O)NCC(=O)N2CCC(OCC(=O)O)CC2)cc1 | 0.11
37 | CC(C)[C@H](NC(=O)[C@H](CC(=O)O)NC(=O)CNC(=O)COc1ccc(C(=N)N)cc1)C(=O)O | 0.7
38 | N=C(N)c1ccc(CC(N)C(=O)Nc2cccc(C(=O)NCCC(=O)O)c2)cc1 (stereo unspecified) | 95
39 | COc1ccc(CCNC(=O)[C@H](CC(=O)O)NC(=O)CCNC(=O)c2ccc(C(=N)N)cc2)cc1 | 0.12
40 | C[C@@H](NC(=O)c1ccc(C(=N)N)cc1)C(=O)N1CCC(OCC(=O)O)CC1 | 0.9
41 | N=C(N)c1ccc(C(=O)NCCC(=O)N[C@@H](CC(=O)O)C(=O)N[C@@H](Cc2ccc(O)cc2)C(=O)O)cc1 | 0.05
42 | N=C(N)c1ccc(C(=O)NCCC(=O)N[C@@H](CC(=O)O)C(=O)N[C@@H](Cc2ccccc2)C(=O)O)cc1 | 0.06
43 | NC(N)=NCCC[C@H](N)C(=O)Nc1cccc(C(=O)NCCC(=O)O)c1 | 51
44 | C[C@H](NC(=O)c1ccc(C(=N)N)cc1)C(=O)N1CCC(OCC(=O)O)CC1 [RO-44-3888] | 0.05
45 | N=C(N)c1ccc(C(=O)N[C@@H](CC(=O)O)C(=O)N2CCC(OCC(=O)O)CC2)cc1 | 0.35
46 | CN(CC(=O)c1ccc(OCC(=O)O)c(OCC(=O)O)c1)C(=O)c1ccc(C(=N)N)cc1 | 0.07

Tested on: not listed separately
Test: Inhibition of platelet aggregation in human-platelet rich plasma(h-PRP) induced by collagen
Assay type: functional
How it was run: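 Citrated human PRP with serial inhibitor dilutions; aggregation triggered by collagen at 2.5 μg/mL (final) and followed as rate of light transmission change in an aggregometer; plasma from at least four donors.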

Row | Structure (SMILES) | IC50 [µM]
47 | COC(=O)COc1ccc(C[C@H](C)NS(=O)(=O)c2ccc(C(=N)N)cc2)cc1 | 11
48 | NCc1ccc(C(=O)Nc2cccc(C(=O)NCCC(=O)O)c2)cc1 | 9.6
49 | N=C(N)c1ccc(C(=O)Nc2cccc(C(=O)NCCC(=O)O)c2)cc1 | 0.4
50 | C[C@@]1(C(=O)N2CCC(OCC(=O)O)CC2)CCCN1C(=O)c1ccc(C(=N)N)cc1 | 15
51 | N=C(N)c1ccc(C(=O)NCCc2ccc(OCC(=O)O)cc2)cc1 | 0.3
52 | CC(C)[C@H](NC(=O)[C@H](CC(=O)O)NC(=O)CNC(=O)[C@@H](N)CCCNC(=N)N)C(=O)O (H-RGDV-OH) | 151
53 | N=C(N)c1ccc(C(=O)NCC(=O)N2CCC(OCC(=O)O)CC2)cc1 | 0.1
54 | CC(C)[C@H](NC(=O)[C@H](CC(=O)O)NC(=O)CNC(=O)COc1ccc(C(=N)N)cc1)C(=O)O | 0.6
55 | N=C(N)c1ccc(CC(N)C(=O)Nc2cccc(C(=O)NCCC(=O)O)c2)cc1 (stereo unspecified) | 153
56 | N=C(N)c1ccc(C(=O)NCC(=O)N[C@@H](CC(=O)O)C(=O)N[C@@H](Cc2ccccc2)C(=O)O)cc1 | 76
57 | CC(C)[C@H](NC(=O)[C@H](CC(=O)O)NC(=O)CNC(=O)CCc1ccc(C(=N)N)cc1)C(=O)O | 2.3
58 | COc1ccc(CCNC(=O)[C@H](CC(=O)O)NC(=O)CCNC(=O)c2ccc(C(=N)N)cc2)cc1 | 0.1
59 | C[C@@H](NC(=O)c1ccc(C(=N)N)cc1)C(=O)N1CCC(OCC(=O)O)CC1 | 1.1
60 | N=C(N)c1ccc(C(=O)NCCC(=O)N[C@@H](CC(=O)O)C(=O)N[C@@H](Cc2ccc(O)cc2)C(=O)O)cc1 | 0.04
61 | N=C(N)c1ccc(C(=O)NCCC(=O)N[C@@H](CC(=O)O)C(=O)N[C@@H](Cc2ccccc2)C(=O)O)cc1 | 0.06
62 | NC(N)=NCCC[C@H](N)C(=O)Nc1cccc(C(=O)NCCC(=O)O)c1 | 50
63 | C[C@H](NC(=O)c1ccc(C(=N)N)cc1)C(=O)N1CCC(OCC(=O)O)CC1 [RO-44-3888] | 0.07
64 | N=C(N)c1ccc(C(=O)N[C@@H](CC(=O)O)C(=O)N2CCC(OCC(=O)O)CC2)cc1 | 0.34
65 | CN(CC(=O)c1ccc(OCC(=O)O)c(OCC(=O)O)c1)C(=O)c1ccc(C(=N)N)cc1 | 0.07

Tested on: not listed separately
Test: Inhibition of platelet aggregation in human-platelet rich plasma(h-PRP) induced by thrombin
Assay type: functional
How it was run: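 Citrated human PRP with serial inhibitor dilutions; aggregation triggered by thrombin at 0.2 unit/mL (final) and followed as rate of light transmission change in an aggregometer; plasma from at least four donors.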

Row | Structure (SMILES) | IC50 [µM]
66 | N=C(N)c1ccc(C(=O)Nc2cccc(C(=O)NCCC(=O)O)c2)cc1 | 0.5
67 | C[C@@]1(C(=O)N2CCC(OCC(=O)O)CC2)CCCN1C(=O)c1ccc(C(=N)N)cc1 | 49
68 | N=C(N)c1ccc(C(=O)NCCc2ccc(OCC(=O)O)cc2)cc1 | 0.4
69 | CC(C)[C@H](NC(=O)[C@H](CC(=O)O)NC(=O)CNC(=O)[C@@H](N)CCCNC(=N)N)C(=O)O (H-RGDV-OH) | 98
70 | N=C(N)c1ccc(C(=O)NCC(=O)N2CCC(OCC(=O)O)CC2)cc1 | 0.09
71 | CC(C)[C@H](NC(=O)[C@H](CC(=O)O)NC(=O)CNC(=O)COc1ccc(C(=N)N)cc1)C(=O)O | 0.5
72 | N=C(N)c1ccc(CC(N)C(=O)Nc2cccc(C(=O)NCCC(=O)O)c2)cc1 (stereo unspecified) | 95
73 | N=C(N)c1ccc(C(=O)NCC(=O)N[C@@H](CC(=O)O)C(=O)N[C@@H](Cc2ccccc2)C(=O)O)cc1 | 78
74 | COc1ccc(CCNC(=O)[C@H](CC(=O)O)NC(=O)CCNC(=O)c2ccc(C(=N)N)cc2)cc1 | 0.13
75 | C[C@@H](NC(=O)c1ccc(C(=N)N)cc1)C(=O)N1CCC(OCC(=O)O)CC1 | 1.1
76 | N=C(N)c1ccc(C(=O)NCCC(=O)N[C@@H](CC(=O)O)C(=O)N[C@@H](Cc2ccc(O)cc2)C(=O)O)cc1 | 0.02
77 | N=C(N)c1ccc(C(=O)NCCC(=O)N[C@@H](CC(=O)O)C(=O)N[C@@H](Cc2ccccc2)C(=O)O)cc1 | 0.07
78 | NC(N)=NCCC[C@H](N)C(=O)Nc1cccc(C(=O)NCCC(=O)O)c1 | 68
79 | C[C@H](NC(=O)c1ccc(C(=N)N)cc1)C(=O)N1CCC(OCC(=O)O)CC1 [RO-44-3888] | 0.05
80 | N=C(N)c1ccc(C(=O)N[C@@H](CC(=O)O)C(=O)N2CCC(OCC(=O)O)CC2)cc1 | 0.38
81 | CN(CC(=O)c1ccc(OCC(=O)O)c(OCC(=O)O)c1)C(=O)c1ccc(C(=N)N)cc1 | 0.06
